Data: ChEMBL document CHEMBL3526029, “Disposition and metabolism of GSK2251052 in humans: a novel boron-containing antibiotic” (Drug Metab Dispos, 2013)

Experiments:
[1] = Drug metabolism in cynomolgus monkey kidney S9 fraction assessed as (S)-3-(3-(aminomethyl)-1-hydroxy-1,3-dihydrobenzo[c][1,2]oxaborol-7-yloxy)propanoicacid formation at 50 to 500 uM after 3 hrs by liquid scintillation counting in presence of NADPH regeneration system; type: ADME, Macaca fascicularis; settings: s9, 3 h
[2] = Drug metabolism in cynomolgus monkey lung S9 fraction assessed as (S)-3-(3-(aminomethyl)-1-hydroxy-1,3-dihydrobenzo[c][1,2]oxaborol-7-yloxy)propanoicacid formation at 50 to 500 uM after 3 hrs by liquid scintillation counting in presence of NADPH regeneration system; type: ADME, Macaca fascicularis; settings: s9, 3 h
[3] = Drug recovery in healthy human urine at 1500 mg, iv infusion for 1 hr as single dose after 48 hrs; type: ADME, organism-based; settings: read-out: Drug recovery
[4] = Drug recovery in healthy human urine at 1500 mg, iv infusion for 1 hr as single dose after 264 hrs; type: ADME, organism-based; settings: read-out: Drug recovery
[5] = Drug recovery in healthy human feces at 1500 mg, iv infusion for 1 hr as single dose after 120 hrs; type: ADME, organism-based; settings: read-out: Drug recovery
In short: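 Feces were collected at 24-h intervals through 336 h after a 1500 mg [14C] i.v. 1-h infusion. Samples were homogenised with water and duplicate aliquots combusted for LSC. For profiling, 0–120 h pools were extracted twice with acetonitrile:methanol:water:formic acid, reconstituted, and analysed by radio-HPLC. Values were reported as % dose.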

[6] = Total drug recovery in healthy human at 1500 mg, iv infusion for 1 hr as single dose after 264 hrs; type: ADME, organism-based; settings: in vivo, read-out: Drug recovery
In short: (§1)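 Six healthy adult males, fasted ≥10 h, got one 1500 mg [14C]GSK2251052 dose ([…], 0.56 MBq) as a constant-rate 1-h IV infusion in 0.9% NaCl. Urine was collected at 0–6, 6–12 and 12–24 h, then in 24-h blocks to 336 h; feces in 24-h blocks. Urine was counted directly by LSC; feces were homogenized and combusted in duplicate before LSC. Cumulative recovery is given as mean % of dose.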

[7] = Drug metabolism in cynomolgus monkey cytosol assessed as (S)-3-(3-(aminomethyl)-1-hydroxy-1,3-dihydrobenzo[c][1,2]oxaborol-7-yloxy)propanoicacid formation at 50 to 500 uM after 3 hrs by liquid scintillation counting in presence of NAD+ and ADH inhibitor 4-MP; type: ADME, Macaca fascicularis, Liver
In short: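 NAD+ (7.5 mM) incubations of [14C]GSK2251052 with 4 mg/ml monkey liver cytosol or liver S9 in pyrophosphate buffer included 4-MP at 0.6 mM final. Incubations ran in triplicate at 37°C. Extracts were counted by LSC and pooled for radio-HPLC.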

[8] = Total drug recovery in healthy human at 1500 mg, iv infusion for 1 hr as single dose after 312 hrs; type: ADME, organism-based; settings: in vivo, read-out: Drug recovery; in short: as §1
Plasma [9] = assay: AUC (0 to infinity) in healthy human plasma assessed as radioactivity at 1500 mg, iv infusion for 1 hr as single dose; type: ADME, organism-based; design: dose 1500 mg, time infinity, route intravenous; settings: in vivo
In short: (§2)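 Six fasted healthy men received 1500 mg [14C]GSK2251052 as a 1-h i.v. infusion. Blood and plasma were sampled from predose to 336 h after infusion start. Radioactivity was counted by LSC; plasma below 870 ng eq/ml was reanalysed by accelerator MS, with predose background subtracted. Noncompartmental analysis used actual sampling times, linear-up/log-down trapezoids and CL = dose/AUC(0-∞).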

[10] = Total drug recovery in healthy human at 1500 mg, iv infusion for 1 hr as single dose after 168 hrs; type: ADME, organism-based; settings: in vivo, read-out: Drug recovery
[11] = Drug recovery in healthy human feces at 1500 mg, iv infusion for 1 hr as single dose after 312 hrs; type: ADME, organism-based; settings: read-out: Drug recovery
[12] = Drug recovery in healthy human feces at 1500 mg, iv infusion for 1 hr as single dose after 264 hrs; type: ADME, organism-based; settings: faeces, read-out: Drug recovery
[13] = Total drug recovery in healthy human at 1500 mg, iv infusion for 1 hr as single dose after 48 hrs; type: ADME, organism-based; settings: in vivo, read-out: Drug recovery; in short: as §1
[14] = Total drug recovery in healthy human at 1500 mg, iv infusion for 1 hr as single dose after 288 hrs; type: ADME, organism-based; settings: in vivo, read-out: Drug recovery; in short: as §1
Liver cytosol = assay: Drug metabolism in human liver cytosol assessed as (S)-3-(3-(aminomethyl)-1-hydroxy-1,3-dihydrobenzo[c][1,2]oxaborol-7-yloxy)propanoicacid formation at 50 to 500 uM after 3 hrs by liquid scintillation counting in presence of NAD+; type: ADME
In short: (§3)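 [14C]GSK2251052 was incubated in triplicate for 1 or 3 h at 37°C with 4 mg/ml S9 (monkey liver, lung or kidney; human liver), liver cytosol or liver microsomes and 7.5 mM NAD+. Buffer was pyrophosphate at pH 7.4, 8.4 or 8.8. Controls lacked cofactor or enzyme. Reactions were quenched with acetonitrile, counted by LSC, and pooled for radio-HPLC.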

[15] = Total drug recovery in healthy human at 1500 mg, iv infusion for 1 hr as single dose after 216 hrs; type: ADME, organism-based; settings: in vivo, read-out: Drug recovery; in short: as §1
[16] = Drug recovery in healthy human feces at 1500 mg, iv infusion for 1 hr as single dose after 96 hrs; type: ADME, organism-based; settings: read-out: Drug recovery
Blood [17] = assay: AUC (0 to t) in healthy human whole blood assessed as radioactivity at 1500 mg, iv infusion for 1 hr as single dose; type: ADME, organism-based; settings: in vivo; in short: as §2
[18] = Drug metabolism in human liver S9 fraction assessed as (S)-3-(3-(aminomethyl)-1-hydroxy-1,3-dihydrobenzo[c][1,2]oxaborol-7-yloxy)propanoicacid formation at 50 to 500 uM after 3 hrs by liquid scintillation counting in presence of NAD+; type: ADME, subcellular; settings: s9, 3 h; in short: as §3
[19] = Drug recovery in healthy human feces at 1500 mg, iv infusion for 1 hr as single dose after 144 hrs; type: ADME, organism-based; settings: read-out: Drug recovery
[20] = Total drug recovery in healthy human at 1500 mg, iv infusion for 1 hr as single dose after 96 hrs; type: ADME, organism-based; settings: in vivo, read-out: Drug recovery; in short: as §1
Plasma [21] = assay: Volume of distribution at steady state in healthy human plasma assessed as radioactivity at 1500 mg, iv infusion for 1 hr as single dose; type: ADME, organism-based; settings: in vivo
In short: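 Healthy males got a 1500 mg [14C] dose as a 1-h IV infusion. K2EDTA blood was taken at serial times to 336 h. Radioactivity in blood and plasma was measured by LSC; plasma below 870 ng eq/ml was re-measured by accelerator mass spectrometry. Vss = CL × MRT, with CL = dose/AUC(0-∞), from noncompartmental analysis on actual times.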

Blood [22] = assay: Tmax in healthy human whole blood assessed as radioactivity at 1500 mg, iv infusion for 1 hr as single dose; type: ADME, organism-based; settings: in vivo
In short: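 Healthy men got a single 1500 mg [14C] dose by 1 h i.v. infusion. K2EDTA blood was sampled up to 336 h. Radioactivity in blood and plasma was measured by LSC, with AMS for plasma below LLQ. Parent and M3 were measured by LC/MS/MS (5–10,000 ng/ml range). Noncompartmental analysis used actual times, with t1/2 = ln2/λz and Tmax observed directly, timed from infusion start.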

[23] = Total drug recovery in healthy human at 1500 mg, iv infusion for 1 hr as single dose after 120 hrs; type: ADME, organism-based; settings: in vivo, read-out: Drug recovery

For `Cl.N[14CH2][C@H]1OB(O)c2c(OCCCO)cccc21`, the Drug metabolism [1] was “metabolite_not_detected”, the Drug metabolism [2] was “metabolite_not_detected” and the dose excreted at 48 h [3] was 69.2%. It also gave a dose excreted at 264 h [4] of 89.3%, a dose excreted at 120 h [5] of 7.3% and a dose excreted at 264 h [6] of 97%. The Drug metabolism [7] was “metabolite_not_detected”, the dose excreted at 312 h [8] was 97.8% and the AUC (Plasma [9]) was 195 µg·h/mL. It also gave a dose excreted at 168 h [10] of 94%, a dose excreted at 312 h [11] of 7.6% and a dose excreted at 264 h [12] of 7.6%. The dose excreted at 48 h [13] was 70.5%, the dose excreted at 288 h [14] was 97.4% and the Drug metabolism (Liver cytosol) was “metabolite_not_detected”. The dose excreted at 216 h [15] was 95.8%, the dose excreted at 96 h [16] was 6.4% and the AUCt (Blood [17]) was 141 µg·h/mL. For the same compound, the Drug metabolism [18] was “metabolite_not_detected”, the dose excreted at 144 h [19] was 7.5% and the dose excreted at 96 h [20] was 87.5%. It also gave a Vdss (Plasma [21]) of 348 L, a Tmax (Blood [22]) of 55 min and a dose excreted at 120 h [23] of 90.7%.
